From PMC4617824 (Cancer research, 2014)

Columns and labels:
14-3-3ν = 14-3-3ν (UniProt Q04917); assay: TR-FRET titration; settings: reference: unphosphorylated T44 peptide; sites T44
[1] = system: phosphorylated levels of GST-Cables1 (endogenous Akt); assay type: cell-based; settings: for block of IGF-1-induced enhancement of GST-Cables1 phosphorylation: 10 μM inhibitor 1 h, then 100 ng/ml IGF 15 min, serum-starved cells
[2] = system: Akt phosphorylation at T473 (Akt pT473); assay: A549 xenograft tumors: Akt phosphorylation; assay type: in vivo, lung cancer A549 xenograft mouse model; settings: compared with vehicle, Figure S1
[3] = system: phosphorylation of Cables1 at T44 and T150; assay: A549 xenograft tumors: Cables1 phosphorylation; assay type: in vivo, lung cancer A549 xenograft mouse model; settings: Figure S1
[4] = system: Cables1 binding to 14-3-3 (GST-Cables1 / His-14-3-3γ); settings: COS7 lysates expressing GST-Cables1 and His-14-3-3γ, 0.5 h, room temperature
How it was run: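 COS7 cells co-expressing His-14-3-3γ and GST-Cables1 were lysed. Lysates were incubated 0.5 h at room temperature with calf intestinal phosphatase, with phosphatase inhibitors (5 mM Na4P2O7, 5 mM NaF, 5 mM Na3VO4), or untreated. His-14-3-3γ complexes were captured on nickel-charged resin (2 h, 4°C), washed, and eluted by boiling in SDS sample buffer. GST-Cables1 was detected by Western blot.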

UniProt Q04917, sequence (Q04917 whole entry, looked up): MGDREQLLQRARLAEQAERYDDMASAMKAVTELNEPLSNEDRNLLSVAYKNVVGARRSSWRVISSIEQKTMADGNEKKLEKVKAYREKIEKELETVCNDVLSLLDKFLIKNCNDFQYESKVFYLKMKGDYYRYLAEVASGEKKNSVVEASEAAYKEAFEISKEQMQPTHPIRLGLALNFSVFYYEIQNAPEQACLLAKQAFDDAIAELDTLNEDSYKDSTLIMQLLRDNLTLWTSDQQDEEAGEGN

In the case of “Cables1 (from UniProt Q8TDN4-2) pT44 peptide”, the “binding against the reference” value (14-3-3ν) is reported as “stronger”.

`O=c1cc(N2CCOCC2)oc2c(-c3ccccc3)cccc12` [LY294002] was tested, and the “block of IGF-1-induced enhancement of GST-Cables1 phosphorylation” value [1] was “totally blocked”.

In the case of `O.O=C(O)C(F)(F)F.O=c1[nH]c2ccccc2n1C1CCN(Cc2ccc(-c3nc4cc5[nH]cnc5cc4nc3-c3ccccc3)cc2)CC1` [AKT1/2 inhibitor], the “block of IGF-1-induced enhancement of GST-Cables1 phosphorylation” value [1] is reported as “totally blocked”.

For `CC(C)n1nc(-c2ccc3oc(N)nc3c2)c2c(N)ncnc21` [INK128], the “Akt pT473 level in tumors” value [2] was “reduced”, the “phosphorylation of Cables1 at T44 in tumors” value ([3]; pT44, compared with vehicle) was “decreased” and the “phosphorylation of Cables1 at T150 in tumors” value ([3]; pT150, compared with vehicle) was “decreased”.

With IGF-1: IGF-1, Sigma-Aldrich the “phosphorylated levels of GST-Cables1” value ([1]; 100 ng/ml IGF, 15 min, cells serum-starved 24 h, GST pull-down, Western blot) was “markedly enhanced”.

B1: CIP: calf intestinal phosphatase (protein, UniProt P19111 20-506, looked up)
Intestinal-type alkaline …: LVPVEEEDPAFWNRQAAQALDVAKKLQPIQTAAKNVILFLGDGMGVPTVTATRILKGQMNGKLGPETPLAMDQFPYVALSKTYNVDRQVPDSAGTATAYLCGVKGNYRTIGVSAAARYNQCKTTRGNEVTSVMNRAKKAGKSVGVVTTTRVQHASPAGAYAHTVNRNWYSDADLPADAQMNGCQDIAAQLVNNMDIDVILGGGRKYMFPVGTPDPEYPDDASVNGVRKRKQNLVQAWQAKHQGAQYVWNRTALLQAADDSSVTHLMGLFEPADMKYNVQQDHTKDPTLQEMTEVALRVVSRNPRGFYLFVEGGRIDHGHHDDKAYMALTEAGMFDNAIAKANELTSELDTLILVTADHSHVFSFGGYTLRGTSIFGLAPSKALDSKSYTSILYGNGPGYALGGGSRPDVNDSTSEDPSYQQQAAVPQASETHGGEDVAVFARGPQAHLVHGVEEETFVAHIMAFAGCVEPYTDCNLPAPTTATSIPD
With B1 the “Cables1 binding to 14-3-3 after CIP treatment” value [4] was “reduced”.
